Screening data from PubChem.
NadD inh = inhibitors of Staphylococcus aureus NadD | purified NadD enzyme, colorimetric absorbance read-out | AID 602399 | inhibition, % at 20 µM | 0.78% of 360,000 active; in the data active = inhibition above about 26%
DNMT1 inh = blocks human DNA methyltransferase DNMT1 | DNMT1 molecular beacon, Hinp1I cleavage, fluorescence | 0.83% of 360,000 active | inhibition (reported as % activation of signal), % at 10 µM; in the data active = inhibition above about 50%
Scp-1 inhibitor = inhibitors of human Scp-1 phosphatase; Q9GZU7; Recombinant Scp1, phosphopeptide, malachite green phosphate absorbance; inhibition, % at 20 µM; 0.88% of 340,000 active; AID 493091;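 active = inhibition above about 50% at 20 µM, limit read from the data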
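Test system: SCP-1 catalytic domain; Buffer or medium: Acidic Tris acetate buffer with magnesium and detergent; Also added: Phosphorylated 17-residue peptide substrate; Compound: single 20 µM dose, 1% DMSO; Schedule: enzyme reaction 45 min at room temperature, colour 5 min, stabilisation 30 min; Signal: Phosphate-binding colour reagent, absorbance read at 630 nm.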
SUMO1-SIM PPI = alters human SUMO1 binding to SIM partners | P63165 | SUMO1 binding to a labelled peptide, TR-FRET, 1 h | inhibition, % at 20 µM | 0.33% of 360,000 active; in the data active = inhibition above about 37%
Target sequence (P63165 whole entry, looked up): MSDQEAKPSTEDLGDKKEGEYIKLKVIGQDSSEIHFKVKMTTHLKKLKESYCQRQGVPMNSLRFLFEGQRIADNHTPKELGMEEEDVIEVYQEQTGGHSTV
STEP block = blocks human striatal-enriched tyrosine phosphatase; 0.25% of 360,000 active; AID 588621; inhibition, % at 20 µM; recombinant STEP, OMFP fluorogenic substrate, fluorescence;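 active = inhibition at 20 µM, scaled per plate between control wells, above about 37%, limit read from the data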
Target sequence (P54829 whole entry, looked up): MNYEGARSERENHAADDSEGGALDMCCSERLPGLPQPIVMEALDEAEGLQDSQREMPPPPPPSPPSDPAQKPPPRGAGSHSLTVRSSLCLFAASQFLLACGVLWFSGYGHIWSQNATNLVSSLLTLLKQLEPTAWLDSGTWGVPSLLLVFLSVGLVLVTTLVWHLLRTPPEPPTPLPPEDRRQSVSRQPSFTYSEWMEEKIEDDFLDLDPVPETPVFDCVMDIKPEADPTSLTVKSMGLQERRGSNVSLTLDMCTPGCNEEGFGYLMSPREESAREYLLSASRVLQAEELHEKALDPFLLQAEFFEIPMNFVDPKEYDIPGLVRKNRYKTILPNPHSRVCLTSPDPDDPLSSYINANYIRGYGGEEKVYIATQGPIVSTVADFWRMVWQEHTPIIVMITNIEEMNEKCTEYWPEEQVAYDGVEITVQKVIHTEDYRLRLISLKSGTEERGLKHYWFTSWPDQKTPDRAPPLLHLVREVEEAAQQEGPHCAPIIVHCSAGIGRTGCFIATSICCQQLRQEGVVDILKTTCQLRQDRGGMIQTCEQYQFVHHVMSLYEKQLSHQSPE
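Assay system: isolated STEP enzyme. Buffer or medium: pH 6.0 Bis-Tris with DTT and Tween 20. Also added: fluorogenic phosphatase substrate OMFP at 25 µM final. Dosing: 20 µM, 1% DMSO. Timing: 20 min reaction, room temperature, in the dark. Measured by: fluorescence intensity, excitation 480 nm, emission 540 nm. Evaluation: normalized % inhibition.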
LMPTP inh = LMPTP (human) inhibition; P24666; recombinant LMPTP-A, OMFP fluorogenic substrate, fluorescence intensity; inhibition, % at 20 µM; 0.22% of 360,000 active; AID 651560;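 active = compounds that cut the enzyme signal by at least half of the control window in the single-dose screen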
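material = LMPTP-A | quantity = 0.625 nM enzyme | reagent = OMFP substrate, 400 µM final | buffer or medium = Bis-Tris pH 6.0, DTT, detergent | detection = endpoint fluorescence intensity from OMFP dephosphorylation | dosing = single 20 µM dose | read-out basis = % inhibition relative to no-enzyme and uninhibited control wells | control set = no-enzyme and uninhibited controls | timing = 50 min at room temperature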
Scp1 confirm = Scp-1 (human) inhibition, single-dose confirmed; shares compounds with Scp-1 inhibitor; recombinant SCP-1 catalytic domain, phosphate release, malachite green absorbance; inhibition, % at 20 µM; 61% of 2,500 active; AID 540281
MG interference = colorimetric interference in Scp-1 counter-screen. shares compounds with Scp-1 inhibitor. Colorimetric interference counterscreen, malachite green absorbance 630 nm. apparent inhibition (interference), % at 20 µM. 2,500 tested, under 10 active;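 also: compounds added after enzyme reaction finished so only phosphate colour detection is probed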
Scp-1 Tm shift = binds human Scp-1, shifting its melting temperature; AID 540329; 25% of 1,500 active; shares compounds with Scp-1 inhibitor; Recombinant SCP1, Sypro Orange thermal shift Tm; thermal shift relative to vanadate control, % at 40 µM;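 active = substances whose mean melting-temperature shift, as a percentage of the reference inhibitor's shift, reaches about 5.3%, limit read from the data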
DNMT1 confirm = confirmation of human DNMT1 inhibitors; inhibition, % at 10 µM; 8% of 2,300 active; shares compounds with DNMT1 inh; DNMT1 molecular beacon HinP1I cleavage, fluorescence;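 active = average inhibition of at least 30% in the single-concentration confirmation test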
Beacon interf = shows spectral interference in the DNMT1 beacon assay. shares compounds with DNMT1 inh. DNMT1 molecular beacon spectral interference counterscreen, fluorescence 485/520. activation (fluorescence interference), % at 10 µM. 1% of 2,300 active. AID 602387;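 active = activation of at least 30% at 10 µM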;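 also: DNMT1 catalytic domain with a HinP1I cleavage step and a FAM/dabcyl DNA beacon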
STEP conf = confirmation of human STEP phosphatase inhibitors. shares compounds with STEP block. recombinant STEP, OMFP fluorogenic substrate, fluorescence. inhibition, % at 20 µM. 32% of 520 active; call rule not given here
Large screens that a line does not name were inactive (follow-up assays come after a bar, where shown). Sampled rows, rich in hits. Any-hit rate of the full collection: about 2.4%.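 The calls were made as follows, unless noted: active = inhibition of at least 30% at 20 µM; inactive = the rest.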

COC(=O)C[C@H]1C[C@H]2c3cc(NC(=O)C4CCOCC4)ccc3O[C@H]2[C@@H](CO)O1	none (no result: Scp-1 inhibitor)
O=C(N/N=C/c1cccc([N+](=O)[O-])c1)c1cc2ccccc2o1	DNMT1 inh 94, Scp-1 inhibitor 51, STEP block 63 | Scp1 confirm inactive | MG interference inactive | DNMT1 confirm inactive | Beacon interf inactive | STEP conf inactive
COc1cc(/C=N/NC(=O)c2ccncc2)ccc1OCC(=O)Nc1ccccc1	none
COc1ccccc1NC(=O)C[n+]1ccccc1C	none
Cc1ccc(/C=N/Nc2nncc(-c3ccccc3)n2)o1	none
O=C(Cn1cnc2c(nnn2-c2ccccc2)c1=O)NCc1ccc(F)cc1	Scp-1 inhibitor 101, STEP block 77 | Scp1 confirm 96 | MG interference inactive | Scp-1 Tm shift inactive | STEP conf inactive
COC(=O)c1ccc(C)c(NC(=O)CCCN2C(=O)CN(C)C2=O)c1	none
COc1ccc(Cn2c(-c3ccco3)nc3oc4cc(OC)ccc4c(=O)c3c2=O)cc1	DNMT1 inh 61, Scp-1 inhibitor 79 | Scp1 confirm 68 | MG interference inactive | Scp-1 Tm shift inactive | DNMT1 confirm inactive | Beacon interf inactive
O=C(N/N=C/C=C/c1ccccc1)c1cc2c(ccc3ccccc32)o1	DNMT1 inh 94, Scp-1 inhibitor 102, STEP block 66, LMPTP inh 63 | Scp1 confirm 81 | MG interference inactive | Scp-1 Tm shift inactive | DNMT1 confirm inactive | Beacon interf inactive | STEP conf inactive
COc1ccc(C(=O)N/N=C\C(C)=C\c2ccccc2)cc1OC	none
FC(F)(F)c1ccc(C2[C@H]3CN(Cc4ccc(-c5ccccc5)cc4)[C@H](c4ccccc4)C34CC2(c2cccnc2)C4)cc1 (stereo partly specified)	none (no result: NadD inh, DNMT1 inh, SUMO1-SIM PPI, STEP block, LMPTP inh)
Cc1ccc(C)c(OCCn2nnc3ccccc32)c1	none
Cc1nc(SCC(=O)Nc2c(C)n(C)n(-c3ccccc3)c2=O)c2cnn(-c3ccccc3)c2n1	none
COC(=O)c1ccc(C(=O)Nc2ccc3c(c2)C(=O)NC3=O)cc1	Scp-1 inhibitor 75, SUMO1-SIM PPI 95, STEP block 94 | Scp1 confirm 47 | MG interference inactive | Scp-1 Tm shift 6.0 | STEP conf inactive
COc1ccc(OC)c([N+](=O)[O-])c1C(N)=O	DNMT1 inh 75, Scp-1 inhibitor 68 | Scp1 confirm 62 | MG interference inactive | Scp-1 Tm shift inactive | DNMT1 confirm inactive | Beacon interf inactive
CC(C)(C)C1CCSC2=NCCC[C@]2(c2ccccc2)C1 (stereo partly specified)	none (no result: DNMT1 inh, Scp-1 inhibitor, STEP block)
O=C(Nc1nc2ccsc2c(=O)s1)c1ccc(Cl)cc1	Scp-1 inhibitor 103, STEP block 96, LMPTP inh 54 | Scp1 confirm 72 | MG interference inactive | Scp-1 Tm shift inactive | STEP conf inactive
C[C@H](CO)N1C[C@H](C)[C@@H](CN(C)C(=O)NC2CCCCC2)Oc2c(NC(=O)Nc3ccc(C(F)(F)F)cc3)cccc2C1=O	none
Cc1cccc(OC(C)C(=O)Nc2ccc3c(c2)OCCO3)c1 (stereo unspecified)	none
O=C(NNC(=O)c1cccc2ccccc12)c1ccc(Cl)c(Cl)c1	none
CCCCC1(Cc2cccc([N+](=O)[O-])c2)C(=O)N(c2ccccc2)N(c2ccccc2)C1=O	none
CC(/C=N/NC(=O)c1ccc(Br)cc1)=C\c1ccccc1	DNMT1 inh 50, Scp-1 inhibitor 94, STEP block 55, LMPTP inh 55 | Scp1 confirm 89 | MG interference inactive | Scp-1 Tm shift inactive | DNMT1 confirm inactive | Beacon interf inactive | STEP conf inactive
O=c1cc(-c2ccsc2)oc2cc(-c3ccc4c(c3)OCO4)ccc12	DNMT1 inh 61, Scp-1 inhibitor 68, STEP block 46, LMPTP inh 68 | Scp1 confirm 53 | MG interference inactive | Scp-1 Tm shift inactive | DNMT1 confirm inactive | Beacon interf inactive | STEP conf inactive
COc1cc(/C=C(\C#N)C(=O)Nc2cccc(C(=O)O)c2)ccc1OCc1ccc(C)cc1	Scp-1 inhibitor 86, STEP block 61 | Scp1 confirm 72 | MG interference inactive | Scp-1 Tm shift inactive | STEP conf inactive
NS(=O)(=O)c1cnccc1NCCc1ccccc1	none
COc1ccc2c(=O)c3c(=O)n(Cc4ccco4)c(-c4ccco4)nc3oc2c1	DNMT1 inh 86, Scp-1 inhibitor 92 | Scp1 confirm 74 | MG interference inactive | Scp-1 Tm shift inactive | DNMT1 confirm inactive | Beacon interf inactive
COC(=O)C[C@H]1CC[C@@H](NS(=O)(=O)c2ccc(C)cc2)[C@@H](CO)O1	none (no result: NadD inh, DNMT1 inh, Scp-1 inhibitor, STEP block)
COc1ccc(CN2C(=O)Cc3c2nc(N)c2c(N)nc(N4CCOCC4)c(C#N)c32)cc1	none
COc1ccccc1OCCOc1ccc(/C=C2/C(=N)N3OC(C)=CC3=NC2=O)cc1OC	DNMT1 inh 88, Scp-1 inhibitor 97 | Scp1 confirm 68 | MG interference inactive | Scp-1 Tm shift inactive | DNMT1 confirm inactive | Beacon interf inactive
C[C@@H]1COc2cc(N3CCSCC3)ccc2S(=O)(=O)N1	none (no result: DNMT1 inh, Scp-1 inhibitor, STEP block)
O=C(N/N=C/c1ccccc1F)c1cc2c(ccc3ccccc32)o1	DNMT1 inh 82, Scp-1 inhibitor 103, STEP block 97 | Scp1 confirm 67 | MG interference inactive | Scp-1 Tm shift inactive | DNMT1 confirm inactive | Beacon interf inactive | STEP conf inactive
O=C(CSc1nnc2c(n1)[nH]c1ccc(F)cc12)NC1CC1	none
CCS(=O)(=O)N1CCC(C(=O)Oc2ccc(Cl)cc2)CC1	none
Cc1c(NC(=O)CN2C(=O)NC(C)(c3ccccc3)C2=O)c(=O)n(-c2ccccc2)n1C (stereo unspecified)	none | Scp1 confirm inactive | MG interference inactive
Cc1c(CC(=O)O)c(=O)oc2c(C)c3occ(-c4ccc(Br)cc4)c3cc12	Scp-1 inhibitor 52, STEP block 69 | Scp1 confirm 62 | MG interference inactive | Scp-1 Tm shift inactive | STEP conf inactive
COc1cc(C(C)=O)ccc1OCC(=O)Nc1ccc(C)c(S(=O)(=O)N2CCCCCC2)c1	none
